Columns and labels:
[1] = test system: RWPE-1 cells; experiment: Prostate cell growth, RWPE-1; type: cell-based; conditions: immortalized epithelial, normal cells
[2] = target: T1, RGS17ΔN–Gαo interaction in HEK293T cells (Homo sapiens, UniProt Q9UGC6); experiment: Confocal localization of GFP-RGS17ΔN cotransfected with hGαo; type: cell-based; conditions: for delocalization of RGS17ΔN from the cell membrane, GFP signal quantification: 10 µM, longer time course; for delocalization of RGS17ΔN from the cell membrane: 100 µM
T1 sequence (Q9UGC6 61-210): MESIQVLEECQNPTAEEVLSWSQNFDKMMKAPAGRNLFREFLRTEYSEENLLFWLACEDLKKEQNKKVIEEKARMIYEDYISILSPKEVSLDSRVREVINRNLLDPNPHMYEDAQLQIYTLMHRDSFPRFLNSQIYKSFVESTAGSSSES

[3] = test system: RGS17ΔN–Gαo interaction in HEK293T cells; experiment: as above; type: cell-based; conditions: 100 µM, imaging time course
[4] = target: T2, RGS17ΔN (1ZV4 construct) (Homo sapiens, UniProt Q9UGC6); experiment: Covalent modification of RGS17 by ESI-TOFMS; type: binding; conditions: ESITOFMS, 5:1 test compound to RGS17, 72 h
T2 sequence (Q9UGC6 72-206): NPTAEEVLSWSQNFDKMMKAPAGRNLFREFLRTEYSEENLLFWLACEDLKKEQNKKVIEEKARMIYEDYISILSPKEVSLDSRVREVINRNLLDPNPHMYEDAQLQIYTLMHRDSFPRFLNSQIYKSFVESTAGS
Summary of the method: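 Protein: RGS17ΔN (1ZV4 construct) at 20 µM in 25 mM HEPES, 100 mM NaCl, 5% DMSO, pH 8. Incubated at 4 °C for 72 h with or without 100 µM test compound. Dialysed 24 h at 4 °C against 25 mM NH4HCO3 and 100 µM NaCl to remove noncovalent compound, with a second dialysis for some compounds. Analysed by direct-infusion positive-mode ESI-TOF with spectral deconvolution.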

[5] = test system: TEM4-18 cells; experiment: Prostate tumor cell growth, TEM4-18; type: cell-based; conditions: dose-response
[6] = test system: PC3E cells; experiment: Prostate tumor cell growth, PC3E; type: cell-based; conditions: for inhibition of PC3E cell growth: dose-response; for sensitization of PC3E cells by overexpression of RGS17: transient transfection, data not shown
[7] = test system: A549 lung tumor cells; experiment: Growth of A549 lung tumor cells; type: cell-based; conditions: up to 1 µM, 6 days in culture, relative to DMSO control
Summary of the method: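 Subconfluent A549 cells were trypsinized, counted and plated at 1000 per well in 24-well plates, then left to attach overnight. Triplicate wells received test compound or matched DMSO (≤0.2% final). Confluence was imaged every 2 h for 6 days, with images checked to exclude morphology effects. Change in confluence was expressed relative to DMSO and plotted against concentration. IC50 was solved by linear regression at 0.5 relative growth.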

[8] = target: T3, RGS17 (Homo sapiens, UniProt Q9UGC6); experiment: Differential scanning fluorimetry; type: binding; conditions: DSF
T3 sequence (Q9UGC6 72-206 limits assumed): T2 sequence (Q9UGC6 72-206)

[9] = Solubility in aqueous buffer for ITC; type: physicochemical; conditions: at the high concentration needed for the ITC experiment
[10] = test system: CREB phosphorylation; experiment: CREB phosphorylation upon stimulation with forskolin; type: cell-based; conditions: compared to DMSO-treated controls, data not shown
[11] = target: T4, RGS17–Gαo interaction in HEK293T cells (Homo sapiens, UniProt Q9UGC6); experiment: Confocal localization of GFP full-length RGS17 cotransfected with Gαo; type: cell-based; conditions: 100 µM, 10 min
T4 sequence (Q9UGC6 1-210): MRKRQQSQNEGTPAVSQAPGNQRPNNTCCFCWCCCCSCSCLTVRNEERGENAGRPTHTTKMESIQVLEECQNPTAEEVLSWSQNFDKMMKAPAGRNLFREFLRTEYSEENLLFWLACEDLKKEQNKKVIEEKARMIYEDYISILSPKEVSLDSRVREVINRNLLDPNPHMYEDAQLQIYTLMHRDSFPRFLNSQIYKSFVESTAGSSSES
Summary of the method: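 HEK293T cells were plated at 25 000 per well on poly-D-lysine-coated glass-bottom plates and held overnight at 37 °C, 5% CO2. They were cotransfected with hGαo (pcDNA 3.1(+)) and pAcGFP-RGS17FL using Lipofectamine 2000. At 24 h the medium was replaced with serum-free, phenol-red-free DMEM. Test compound was added at 2× in that medium to give 1× final (0.07–0.8% DMSO). Live cells were imaged by confocal microscopy.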

[12] = target: T3, RGS17; experiment: Isothermal titration calorimetry; type: binding; conditions: for change in enthalpy ΔH / entropic change TΔS / protein:ligand binding stoichiometry / ΔG binding: ITC
[13] = target: Gα protein (Homo sapiens, UniProt P09471); experiment: Differential scanning fluorimetry; type: binding; conditions: DSF, data not shown
Gα protein, sequence (P09471 whole entry): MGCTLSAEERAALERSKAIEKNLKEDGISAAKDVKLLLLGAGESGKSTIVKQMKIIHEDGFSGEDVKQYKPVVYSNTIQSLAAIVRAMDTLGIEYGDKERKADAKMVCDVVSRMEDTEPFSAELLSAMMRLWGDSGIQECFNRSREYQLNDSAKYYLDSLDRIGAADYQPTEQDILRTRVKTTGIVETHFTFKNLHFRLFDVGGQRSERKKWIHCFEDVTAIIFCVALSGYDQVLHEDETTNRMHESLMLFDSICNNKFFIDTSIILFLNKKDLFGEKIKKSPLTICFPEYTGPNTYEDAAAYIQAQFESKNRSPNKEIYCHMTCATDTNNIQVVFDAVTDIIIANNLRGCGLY

Compound | growth arrest of RWPE-1 cells [1] | delocalization of RGS17ΔN from the cell membrane, GFP signal quantification [2] | delocalization of RGS17ΔN from the cell membrane [2] | gross morphological changes indicative of cytotoxicity [3] | covalent adduct formation with RGS17 [4] | inhibition of TEM4-18 cell growth [5] | inhibition of PC3E cell growth [6] | sensitization of PC3E cells by overexpression of RGS17 [6] | inhibition of A549 cell growth [7] | melting temperature (Tm) shift for RGS17 [8] | solubility in aqueous buffer [9] | reduction of CREB phosphorylation [10] | localization of GFP full-length RGS17 [11] | Kd [12] | change in enthalpy ΔH [12] | entropic change TΔS [12] | protein:ligand binding stoichiometry [12] | ΔG binding [12] | shift in Tm for the G protein [13]
CC1=C(O)C(=O)C=C2C1=CC=C1[C@@]2(C)CC[C@@]2(C)[C@@H]3C[C@](C)(C(=O)O)CC[C@]3(C)CC[C@]12C [compound 2, celastrol] | caused growth arrest | loss of this enrichment at T = final | disrupt RGS17–Gα interaction | lack of gross morphological changes | both singly and doubly adducted species | inhibited the growth | inhibited the growth | did not result in a sensitization | sub-micromolar inhibition | only minor melting temperature (Tm) shifts | not soluble |  |  |  |  |  |  |  | 
Cc1ccc(-n2sc(=O)n(Cc3ccc(F)cc3)c2=O)cc1 [CCG-50014, reference compound] |  |  | did not result in RGS17ΔN delocalization from the membrane | significant cell shrinkage |  |  |  |  |  |  |  |  |  |  |  |  |  |  | 
C[n+]1cc2c3c(ccc2c2ccc4cc5c(cc4c21)OCO5)OCO3 [compound 1, sanguinarine] | caused growth arrest | loss of this enrichment at T = final | disrupt RGS17–Gα interaction | lack of gross morphological changes | could not be detected | inhibited the growth | inhibited the growth | did not result in a sensitization | sub-micromolar inhibition | only minor melting temperature (Tm) shifts |  | trended toward the proposed mechanism | remained at the membrane | 1 µM | -0.148 kcal/mol | 8.0202 kcal/mol | 0.82 | -8.168 kcal/mol | 
CC(C)=CCC[C@]1(C)C=Cc2c(O)c3c(c(CC=C(C)C)c2O1)O[C@]12C(=C[C@@H]4C[C@H]1C(C)(C)O[C@@]2(C/C=C(/C)C(=O)O)C4=O)C3=O [compound 3, (−)-gambogic acid] |  |  |  |  |  |  |  |  |  |  |  |  |  |  |  |  |  |  | drastic negative shift
O=c1c(-c2cc(O)c(O)c(O)c2)coc2cc(O)c(O)c(O)c12 [compound 4, irigenol] |  | demonstrated the same trend | disrupt RGS17–Gα interaction | lack of gross morphological changes | could not be detected |  |  |  | did not demonstrate any level of growth inhibition | only minor melting temperature (Tm) shifts |  | trended toward the proposed mechanism |  |  | -2.158 kcal/mol | 6.2313 kcal/mol | 0.33 | -8.389 kcal/mol | 

— publication PMC5567870 (Journal of natural products, 2017)
